Compounds with a hit are over-represented: about 2.9% of the library has one in this group of screens.
SIRT5 inh = sirtuin-5 (human) deacylase inhibition. inhibition, % at 15 µM. Purified SirT5, succinyl-peptide AMC, trypsin-coupled fluorescence. actives 1.1% (n = 330,000). Q9NXA8; in the data active means inhibition above about 15%; inconclusive means no clear call, values can overlap the other calls
DENV2 CPE = inhibitors of DENV2 cytopathic effect | DENV2-infected cells, cytopathic effect rescue, plate reader | CPE inhibition, % at 9.99 µM | actives 1.7% (n = 350,000) | AID 651640; in the data active means CPE inhibition above about 20%, passing the limit was not always enough; inconclusive means no clear call, values can overlap the other calls; tested in BHK-21 cells;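 further: 0% = median of neutral control wells and 100% = median of positive control wells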
E-sel inducer = induces E-selectin expression in human endothelial cells; HUVEC E-selectin immunofluorescence imaging; normalized: neutral wells 0, TNF-alpha wells 100; activation, % at 7.58 µM; actives 0.37% (n = 260,000);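 active means mean E-selectin-positive cell signal at least 10% of the positive control, reached in at least 60% of replicates, without over 20% cell loss; inconclusive means no rule given, readout overlaps actives, possibly toxicity-flagged; inactive means the rest, including those meeting only one limit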
Target sequence (P16581 whole entry, looked up): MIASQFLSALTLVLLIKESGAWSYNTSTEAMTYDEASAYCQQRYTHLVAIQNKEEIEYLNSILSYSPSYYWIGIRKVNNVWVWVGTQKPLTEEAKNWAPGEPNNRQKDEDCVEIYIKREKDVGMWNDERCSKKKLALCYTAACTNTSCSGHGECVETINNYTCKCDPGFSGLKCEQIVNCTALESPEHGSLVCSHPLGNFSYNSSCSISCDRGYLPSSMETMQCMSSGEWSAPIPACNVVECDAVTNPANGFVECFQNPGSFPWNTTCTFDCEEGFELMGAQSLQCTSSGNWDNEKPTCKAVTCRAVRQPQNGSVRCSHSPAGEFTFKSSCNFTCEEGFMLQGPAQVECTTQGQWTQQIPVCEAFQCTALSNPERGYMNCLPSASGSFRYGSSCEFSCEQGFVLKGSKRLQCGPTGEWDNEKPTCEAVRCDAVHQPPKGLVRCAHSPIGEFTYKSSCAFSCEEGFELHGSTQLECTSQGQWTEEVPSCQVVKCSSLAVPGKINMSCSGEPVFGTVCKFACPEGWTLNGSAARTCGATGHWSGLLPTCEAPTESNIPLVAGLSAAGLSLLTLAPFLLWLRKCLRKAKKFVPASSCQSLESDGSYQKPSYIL
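Read-out: % PE-positive cells | Test system: HUVEC | Doses: One compound dose added by pin transfer | Buffer or medium: EGM-2 over gelatin coat | Signal: Immunofluorescence imaging | Benchmarks: TNF-alpha, DMSO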
* marks the source's active call; other numbers are inactive results; ? = inconclusive; · = no result shown; ! = not active in a repeat.

SMILES	SIRT5 inh	DENV2 CPE	E-sel inducer
CC(C)(C)c1ccc(-c2nc(N)nc(N)n2)cc1	-3	-3	·
C[C@@H]1CN([C@@H](C)CO)C(=O)c2cc(C3=CCCCC3)cnc2O[C@@H]1CN(C)C(=O)Cc1ccccc1	1	46*	0
O=C(Nc1ccccc1)N1CCCCN2[C@H](CO)[C@H](c3ccc(-c4ccncc4)cc3)[C@H]2C1	0	38*	0
C[C@@H]1CN([C@H](C)CO)C(=O)c2cc(NC(=O)Nc3ccc(C(F)(F)F)cc3)ccc2O[C@@H](C)CCCCO[C@H]1CN(C)S(=O)(=O)c1ccc(Cl)cc1	·	15	1
COc1ccc(/C=N/NC(=O)Cc2ccc(Cl)cc2)cc1OC	0	10	·
COc1cc(/C=C/c2cccc[n+]2C)ccc1OCC(=O)Nc1ccccc1C	1	0	0
C[C@H](CO)N1C[C@H](C)[C@H](CN(C)Cc2ccc(C(F)(F)F)cc2)Oc2c(NC(=O)c3ccncc3)cccc2C1=O	9	3	0
CNC(=O)C[C@@H]1CC[C@@H]2[C@H](COc3ccc(NC(=O)Nc4ccc(C)cc4)cc3C(=O)N2C)O1	0	-1	0
COc1cc2cc(CCO)oc(=O)c2cc1OC	1	89*	0
COc1ccc(S(=O)(=O)Nc2ccc3c(c2)C(=O)N([C@H](C)CO)C[C@@H](C)[C@@H](CN(C)S(=O)(=O)c2ccc(C)cc2)OCCCC[C@H](C)O3)cc1	10	17	·
COc1ccc(CN(C)C[C@@H]2Oc3ccc(NS(=O)(=O)c4c(C)noc4C)cc3CC(=O)N([C@@H](C)CO)C[C@@H]2C)cc1	24*	?	0
CCN(CC)S(=O)(=O)c1ccc2c(c1)N(CC(=O)N1CCC(C(N)=O)CC1)C(=O)CO2	-6	11	·
COc1ccc(-c2ccc([C@H]3[C@H](CO)N4CCCCN(C(=O)NC(C)C)C[C@@H]34)cc2)cc1	-6	40*	0
OCCOCCn1c(C(CO)Nc2nc(-c3ccccc3Br)cs2)nc2ccccc21 (centres undefined)	23*	13	0
Cc1ccc(-c2cnc3c(c2)C(=O)N([C@H](C)CO)C[C@H](C)[C@H](CN(C)C(=O)Cc2ccccc2)O3)cc1	2	76*	0
COc1ccc(CN(C)C[C@H]2Oc3ccc(NS(=O)(=O)c4c(C)noc4C)cc3CC(=O)N([C@@H](C)CO)C[C@H]2C)cc1	-1	0	0
CC12CCC3c4ccc(OCCCO)c([N+](=O)[O-])c4CCC3C1CCC2=O (centres undefined)	·	43*	0
COC(=O)C[C@H]1c2cc(C(F)(F)F)ccc2S(=O)(=O)N1Cc1ccc(OC)cc1	·	20*	0
Cc1cccc(OC(C)C(=O)Nc2nc(-c3ccncc3)cs2)c1 (centres undefined)	-3	106*	0
CCOC(=O)c1cc(-c2ccc(Cl)s2)[nH]n1	0	-4	·
C[C@@H]1CN([C@@H](C)CO)C(=O)c2c(c3ccccc3n2C)-c2ccccc2CO[C@H]1CN(C)Cc1ccc2c(c1)OCCN2C	3	-9	-1
COc1ccc(S(=O)(=O)N2CCCCC2c2cc(C(=O)Nc3ccccc3)no2)cc1 (centres undefined)	-1	33*	0
Cn1cc(CN2CCC(n3nccc3NC(=O)CCOc3ccccc3)CC2)cn1	-2	-8	·
CC(=O)N(C)C[C@H]1Oc2ncc(C#Cc3ccccc3)cc2C(=O)N([C@@H](C)CO)C[C@@H]1C	1	9	0
O=c1c2ccccc2nc2n1CCO2	-4	-2	0
SMILES	SIRT5 inh	DENV2 CPE	E-sel inducer
COc1ccc(CC(=O)Nc2ccc(C(=O)NCC(C)C)cc2)cc1	18*	·	·
CC(C)(C)Cc1c(-c2cccc(Cl)c2)nc2ccc(Cl)cn12	-1	-4	13
CCCC(C)C(=O)Nc1nc(C)c(-c2csc(Nc3ccccc3OC)n2)s1 (centres undefined)	-3	16	0
CCCCNC(=O)C[C@@H]1C[C@@]2(C(=O)OC)CCCCC=C2N(CCC2=CCCCC2)C1=O	0	80*	0
O=C(Nc1ccc(Cl)cc1)N1C[C@H]2[C@@H](c3ccccc31)[C@@H](CO)N2CC1CCCC1	-1	11	0
Cc1ccc(NS(=O)(=O)c2ccc3c(c2)N(C)CCO3)cc1	22*	10	0
CCCC#Cc1ccc([C@H]2[C@@H](CO)N3C(=O)CN(C(=O)c4cccnc4)C[C@@H]23)cc1	-1	15	0
COCC(=O)N[C@@H]1C=C[C@H](CC(=O)NCc2ccc(Cl)cc2)O[C@@H]1CO	3	0	0
CC1=CN2C(=N)/C(=C/c3ccco3)C(=O)N=C2S1	-3	-1	0
Cc1cccc(NC(=S)N2CCC(c3nc4ccccc4o3)CC2)c1C	3	17	·
COc1ccc(C(C(=O)NC2CCCC2)N(C(=O)c2csnn2)C2CC2)cc1 (centres undefined)	0	-6	·
CC(O)CNCCCOc1ccccc1OCc1ccccc1 (centres undefined)	0	-3	·
Cc1c(NCc2ccccc2O)c(=O)n(-c2ccccc2)n1C	-6	-10	8
CN(C)c1ccc(C=C2SC(=S)N(Cc3ccco3)C2=O)cc1	-5	0	23
Cc1cc(OC(C)C(=O)NCCCn2ccnc2)c2c(C)c(C)c(=O)oc2c1 (centres undefined)	-19	-2	·
O=C(c1ccncc1)N1CC2(C1)[C@H](c1ccccc1)[C@H](CO)N2C(=O)CC1CC1	-5	-1	2
OCCC1CN(Cc2cnc(-c3ccc(Cl)cc3)nc2)CCN1C1CCCCC1 (centres undefined)	0	50*	0
C[C@H](CO)N1C[C@H](C)[C@@H](CN(C)C(=O)c2cc(-c3ccccc3)on2)OCc2cnnn2CCCC1=O	1	-3	?
COc1cccc(CN(C)C[C@@H]2OCc3ccccc3-c3c(n(C)c4ccccc34)C(=O)N([C@@H](C)CO)C[C@H]2C)c1	-4	49*!	0
O=Nc1ccc(Cl)cn1	·	31*	0
COC(=O)c1cc(C(C)=O)c(C)[nH]c1=O	1	0	·
COc1ccc(C(=O)NCCS(=O)(=O)NCc2cccs2)cc1	-9	-3	-1
CN(C)CC(=O)N1CC2(C1)[C@H](c1ccccc1)[C@H](CO)N2C(=O)C1CCCCC1	2	6	0
O=C(C1=NN(c2ccccc2)C2C(=O)N(c3cccc(Cl)c3)C(=O)C12)c1ccccc1 (centres undefined)	-6	-1	·
Cc1cc(C)n(-c2cc(Cl)ccc2[N+](=O)[O-])n1	-3	-4	0
Cc1nc(Cl)sc1C(=O)Nc1cc(F)cc(F)c1	3	5	0
N[C@@H](CO)c1nnc([C@H](Cc2ccc(O)cc2)NC(=O)C2CCNCC2)o1	28*	0	0
N#C[C@@H]1[C@H](c2ccc(-c3cncnc3)cc2)[C@H](CO)N1C(=O)C1CC1	5	2	3
Cc1noc(C)c1NC(=O)N(C)C[C@@H]1Oc2ccc(NC(=O)Nc3ccc4c(c3)OCO4)cc2CC(=O)N([C@@H](C)CO)C[C@H]1C	7	-7	0
COc1ccc(S(=O)(=O)Nc2ccc3c(c2)C(=O)N([C@@H](C)CO)C[C@H](C)[C@@H](CN(C)C)O3)cc1	·	13	-7

Source: PubChem BioAssay (Broad Institute)
